From ChEMBL document CHEMBL3865832, “Rhizovarins A-F, Indole-Diterpenes from the Mangrove-Derived Endophytic Fungus Mucor irregularis QEN-189” (J Nat Prod, 2016)
Where a name gives a salt, the structure may show the parent alone.

Experiments:
[1] = Cytotoxicity against human A549 cells after 48 hrs by SRB assay; format: functional, cell-based; conditions: A549, 48 h
How it was run: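 A549 human lung adenocarcinoma cells; cytotoxicity read by sulforhodamine B (SRB) staining, with adriamycin as positive control.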

[2] = Cytotoxicity against human HL60 cells after 48 hrs by MTT assay; format: functional, cell-based; conditions: HL-60, 48 h
How it was run: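 HL-60 human leukemia cells; viability read by MTT reduction, with adriamycin as positive control.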

## C=C(C)[C@H]1O[C@H]2CC[C@@]3(C)[C@@](O)(CC[C@H]4[C@@H]5OC(C)(C)[C@H]6C[C@@H]7C(=C)Cc8c(Cl)cc9[nH]c(c5c9c8[C@@]76O)[C@@]43C)[C@]23O[C@@H]3[C@H]1O
[1]
  IC50: 8.4 µM
[2]
  IC50: 7 µM

## C=C(C)[C@H]1O[C@H]2CC[C@@]3(C)[C@@](O)(CC[C@H]4[C@@H]5OC(C)(C)[C@H]6C[C@@H]7C(=C)Cc8ccc9[nH]c(c5c9c8[C@@]76O)[C@@]43C)[C@]23O[C@@H]3[C@H]1O
[1]
  IC50: > 10 µM
[2]
  IC50: > 10 µM

## C=C(C)[C@H]1O[C@H]2CC[C@@]3(C)[C@@](O)(CC[C@H]4Cc5c([nH]c6ccccc56)[C@@]43C)[C@]23O[C@@H]3[C@H]1O
[1]
  IC50: > 10 µM
[2]
  IC50: > 10 µM

## C=C1Cc2ccc3[nH]c4c5c3c2[C@H]2[C@@H]1C[C@@H]2C(C)(C)O[C@H]5[C@@H]1CC[C@@]2(O)C3=C[C@@H](O)[C@@H](C(=C)C)O[C@H]3CC[C@]2(C)[C@@]41C
[1]
  IC50: > 10 µM
[2]
  IC50: > 10 µM

## C=C(C)[C@H]1O[C@H]2CC[C@@]3(C)[C@@](O)(CC[C@]4(OC)O[C@@H]5OC(C)(C)[C@H]6C[C@@H]7C(=C)Cc8c(Cl)cc9[nH]c(c5c9c8[C@@]76O)[C@@]43C)[C@]23O[C@@H]3[C@H]1O
[1]
  IC50: 6.3 µM
[2]
  IC50: 5 µM

## CC(C)(O)[C@H]1O[C@H]2CC[C@@]3(C)[C@@H](CC[C@H]4Cc5c([nH]c6ccccc56)[C@@]43C)C2=C[C@H]1O
[1]
  IC50: 4.6 µM
[2]
  IC50: 2.6 µM

## C=C1Cc2ccc3[nH]c4c(c3c2[C@H]2[C@@H]1C[C@@H]2C(C)(C)O)[C@@H](OC)[C@@H]1CC[C@@]2(O)[C@@]35O[C@@H]3[C@@H](O)[C@@H](C(=C)C)O[C@H]5CC[C@]2(C)[C@@]41C
[1]
  IC50: 9.2 µM
[2]
  IC50: > 10 µM

## C=C1Cc2ccc3[nH]c4c(c3c2[C@H]2[C@@H]1C[C@@H]2C(C)(C)O)C[C@@H]1CC[C@@]2(O)C3=C[C@@H](O)[C@@H](C(=C)C)O[C@H]3CC[C@]2(C)[C@@]41C
[1]
  IC50: > 10 µM
[2]
  IC50: > 10 µM

## C=C(C)[C@H]1O[C@H]2CC[C@@]3(C)[C@@](O)(CC[C@]4(OC)O[C@@H]5OC(C)(C)[C@H]6C[C@@H]7C(=C)Cc8ccc9[nH]c(c5c9c8[C@@]76O)[C@@]43C)[C@]23O[C@@H]3[C@H]1O
[1]
  IC50: > 10 µM
[2]
  IC50: > 10 µM

## C=C(C)[C@H]1O[C@H]2CC[C@@]3(C)[C@@](O)(CC[C@]4(O)O[C@@H]5OC(C)(C)[C@H]6C[C@@H]7C(=C)Cc8c(Cl)cc9[nH]c(c5c9c8[C@@]76O)[C@]34C)[C@]23O[C@@H]3[C@H]1O
[1]
  IC50: 11.5 µM
[2]
  IC50: 9.6 µM

## C=C(C)[C@H]1O[C@H]2CC[C@@]3(C)[C@@](O)(CC[C@H]4Cc5c([nH]c6ccccc56)[C@@]43C)C2=C[C@H]1O
[1]
  IC50: > 10 µM
[2]
  IC50: > 10 µM

## C=C(C)[C@@H]1CC=C2[C@H](CC[C@@]3(C)[C@@]2(O)CC[C@H]2Cc4c([nH]c5ccc6c(c45)[C@@H]4[C@@H](C(C)(C)O)C[C@@H]4C6(C)C)[C@@]23C)O1
[1]
  IC50: > 10 µM
[2]
  IC50: > 10 µM

## CC(=O)OC(C)(C)[C@H]1O[C@H]2CC[C@@]3(C)[C@@H](CC[C@H]4Cc5c([nH]c6ccccc56)[C@@]43C)C2=CC1=O
[1]
  IC50: > 10 µM
[2]
  IC50: > 10 µM

## C=C(C)[C@H]1C[C@H](C(C)(C)O)[C@H]1c1cccc2c1C(=O)C[C@@H]1CC[C@@]3(O)C4=C[C@@H](O)[C@@H](C(=C)C)O[C@H]4CC[C@]3(C)[C@@]1(C)C(=O)N2
[1]
  IC50: > 10 µM
[2]
  IC50: > 10 µM

## COc1cccc2c1C(=O)c1c(O)c3c(c(O)c1C2=O)C[C@@](O)(C(=O)CO)C[C@@H]3O[C@H]1C[C@H](N)[C@H](O)[C@H](C)O1 [DOXORUBICIN HYDROCHLORIDE]
[1]
  IC50: 0.3 µM
[2]
  IC50: 0.067 µM

## C=C1Cc2ccc3[nH]c4c5c3c2[C@H]2[C@@H]1C[C@@H]2C(C)(C)O[C@H]5[C@@H]1CC[C@@]2(O)[C@@]35O[C@@H]3[C@@H](O)[C@@H](C(=C)C)O[C@H]5CC[C@]2(C)[C@@]41C [PENITREM B]
[1]
  IC50: > 10 µM
[2]
  IC50: > 10 µM

## C=C1Cc2c(Cl)cc3[nH]c4c5c3c2[C@H]2[C@@H]1C[C@@H]2C(C)(C)O[C@H]5[C@@H]1CC[C@@]2(O)C3=C[C@@H](O)[C@@H](C(=C)C)O[C@H]3CC[C@]2(C)[C@@]41C [PENITREM C]
[1]
  IC50: 8 µM
[2]
  IC50: 4.7 µM

## C=C1Cc2c(Cl)cc3[nH]c4c5c3c2[C@H]2[C@@H]1C[C@@H]2C(C)(C)O[C@H]5[C@@H]1CC[C@@]2(O)[C@@]35O[C@@H]3[C@@H](O)[C@@H](C(=C)C)O[C@H]5CC[C@]2(C)[C@@]41C [PENITREM F]
[1]
  IC50: 8.2 µM
[2]
  IC50: 3.3 µM
